Source: ChEMBL document CHEMBL5053517, “Design, synthesis, and antiviral activity of phenylalanine derivatives as HIV-1 capsid inhibitors” (Bioorg Med Chem, 2021)

Assays:
[1] = test system: Human immunodeficiency virus 1; assay: Antiviral activity against HIV1 NL4-3 expressing NanoLuc-sec infected in human MT4 cells assessed as reduction in viral replication measured after 3 days by bright Glo-luciferase reporter gene assay; format: functional, organism-based; conditions: Human immunodeficiency virus 1, NL4-3, MT4, 72 h
Method in brief: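 MT-4 cells (1 × 10⁵ cells/mL) infected with 200 TCID50 HIV-1 NL4–3 Nanoluc-sec across a range of compound concentrations. Incubation ran 3 days at 37°C, 5% CO₂, over multiple replication rounds. Luminescence was read after Bright Glo addition. EC₅₀ is the concentration giving 50% lower luciferase RLU than virus-control wells.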

[2] = Selectivity index, ratio of CC50 for cytotoxicity against human MT4 cells to EC50 for antiviral activity against HIV1 infected in human MT4 cells; format: toxicity, cell-based; conditions: read-out: Ratio CC50/EC50
Method in brief: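 SI is CC₅₀/EC₅₀. For EC₅₀, MT-4 cells (1 × 10⁵ cells/mL) were infected with 200 TCID50 HIV-1 NL4-3 Nanoluc-sec with graded compound concentrations, held 3 days at 37°C, 5% CO₂, and read by luminescence; EC₅₀ is 50% luciferase reduction versus virus control. For CC₅₀, uninfected MT-4 cells were run in parallel for 3 days with an XTT read-out at 450 nm.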

MT4 = assay: (§1) Cytotoxicity against human MT4 cells assessed as reduction in cell viability incubated for 3 days by XTT assay; format: cell-based; conditions: mt4, 72 h, time 3 day
Method in brief: (§2)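 Uninfected MT-4 cells were cultured with various compound concentrations at 37°C, 5% CO₂ for three days, in parallel with the antiviral assay. XTT was added, and absorbance at 450 nm was read four hours later. CC₅₀ is the concentration giving 50% loss of cell viability.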

[3] = Binding affinity to HIV1 capsid protein monomer assessed as dissociation constant by SPR analysis; parameters: species or system Human immunodeficiency virus 1
Method in brief: (§3)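 SPR at 25 °C on amine-coupled GLH chips, with protein at 500 μg/ml in 10 mM sodium acetate pH 5.5. Running buffer was 20 mM sodium phosphate, 150 mM NaCl, 0.005% Tween 20, pH 7.4, plus 3% DMSO for compound dilutions. One-shot kinetics used 100 μL/min, 1 min association and 5 min dissociation. Responses were reference-subtracted, run three times, and KD taken from a one-site binding model.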

[4] = Binding affinity to HIV1 capsid protein hexamer assessed as dissociation constant by SPR analysis; parameters: species or system Human immunodeficiency virus 1; method in brief: as §3
[5] = as §1; format: cell-based; conditions: MT4 cells, time 3 day; method in brief: as §2

SMILES | EC50 [1] [µM] | selectivity ratio [2] | CC50 (MT4) [µM] | Kd [3] [µM] | Kd [4] [µM] | CC50 at 72 h [5] [µM]
COc1ccc(N(C)C(=O)[C@H](Cc2ccccc2)NC(=O)c2cccc(S(=O)(=O)N3CCSCC3)c2)cc1 | 5.06 | > 1.84 | > 9.33 | – | – | –
COc1ccc(N(C)C(=O)[C@H](Cc2ccccc2)NC(=O)c2cccc(NS(=O)(=O)c3ccc(OC(F)(F)F)cc3)c2)cc1 | > 7.97 | – | > 7.97 | – | – | –
COc1ccc(N(C)C(=O)[C@H](Cc2ccccc2)NS(=O)(=O)CC(=O)Nc2ccc(C#N)cc2)cc1 | 8.09 | > 1.22 | > 9.87 | – | – | –
COc1ccc(N(C)C(=O)[C@H](Cc2ccccc2)NC(=O)c2cccc(S(=O)(=O)Nc3ccc(C(F)(F)F)cc3)c2)cc1 | > 8.17 | – | > 8.17 | – | – | –
COc1ccc(N(C)C(=O)[C@H](Cc2ccccc2)NC(=O)c2cccc(S(=O)(=O)N3CCc4cc([N+](=O)[O-])ccc43)c2)cc1 | > 8.13 | – | > 8.13 | – | – | –
COc1ccc(N(C)C(=O)CS(=O)(=O)N[C@@H](Cc2ccccc2)C(=O)N(C)c2ccc(OC)cc2)cc1 | 5.14 | > 1.85 | > 9.51 | 15.8 | 4.82 | –
COc1ccc(N(C)C(=O)[C@H](Cc2ccccc2)NC(=O)c2cccc(S(=O)(=O)Nc3cc(F)cc(F)c3)c2)cc1 | > 8.63 | – | > 8.63 | – | – | –
COc1ccc(N(C)C(=O)[C@H](Cc2ccccc2)NC(=O)c2cccc(NS(=O)(=O)c3cc(F)cc(F)c3)c2)cc1 | > 8.63 | – | > 8.63 | – | – | –
COc1ccc(N(C)C(=O)c2cccc(S(=O)(=O)N[C@@H](Cc3ccccc3)C(=O)N(C)c3ccc(OC)cc3)c2)cc1 | > 8.51 | – | > 8.51 | – | – | –
COc1ccc(N(C)C(=O)[C@H](Cc2ccccc2)NC(=O)c2cccc(S(=O)(=O)N(C)c3ccc(OC)cc3)c2)cc1 | 5.27 | > 1.61 | > 8.51 | – | – | –
COc1ccc(N(C)C(=O)[C@H](Cc2ccccc2)NS(=O)(=O)c2cccc(C(=O)Nc3ccc4ncsc4c3)c2)cc1 | > 8.32 | – | > 8.32 | – | – | –
COc1ccc(N(C)C(=O)[C@H](Cc2ccccc2)NS(=O)(=O)CC(=O)N2CCc3cc(OC)ccc32)cc1 | > 9.3 | – | > 9.3 | – | – | –
COc1ccc(N(C)C(=O)[C@H](Cc2ccccc2)NS(=O)(=O)CC(=O)N2CCc3cc([N+](=O)[O-])ccc32)cc1 | > 9.09 | – | – | – | – | > 9.05
COc1ccc(N(C)C(=O)[C@H](Cc2ccccc2)NC(=O)c2cccc(S(=O)(=O)N3CCc4cc(OC)ccc43)c2)cc1 | > 8.34 | – | > 8.34 | – | – | –
COc1ccc(N(C)C(=O)[C@H](Cc2ccccc2)NS(=O)(=O)CC(=O)Nc2ccc3ncsc3c2)cc1 | > 9.28 | – | > 9.28 | – | – | –
COc1ccc(N(C)C(=O)[C@H](Cc2ccccc2)NC(=O)C(=O)N2CCc3cc(OC)ccc32)cc1 | > 10.3 | – | > 10.3 | – | – | –

SMILES | EC50 [1] [µM] | selectivity ratio [2] | CC50 (MT4) [µM] | Kd [3] [µM] | Kd [4] [µM] | CC50 at 72 h [5] [µM]
COc1ccc(N(C)C(=O)[C@H](Cc2ccccc2)NS(=O)(=O)c2cccc(C(=O)NC3CC3)c2)cc1 | > 9.85 | – | > 9.85 | – | – | –
COc1ccc(N(C)C(=O)[C@H](Cc2ccccc2)NS(=O)(=O)CC(=O)Nc2cc(F)cc(F)c2)cc1 | > 9.66 | – | > 9.66 | – | – | –
COc1ccc(N(C)C(=O)[C@H](Cc2ccccc2)NC(=O)c2cccc(NS(=O)(=O)c3ccc(F)cc3)c2)cc1 | > 8.91 | – | > 8.91 | – | – | –
COc1ccc(N(C)C(=O)[C@H](Cc2ccccc2)NC(=O)c2cccc(S(=O)(=O)N3CCc4cc(N)ccc43)c2)cc1 | 2.57 | > 3.33 | > 8.55 | 11.6 | 4.21 | –
COc1ccc(N(C)C(=O)[C@H](Cc2ccccc2)NC(=O)C(=O)Nc2ccc([N+](=O)[O-])cc2)cc1 | > 10.5 | – | – | – | – | –
COc1ccc(N(C)C(=O)[C@H](Cc2ccccc2)NC(=O)C(=O)Nc2cc(F)cc(F)c2)cc1 | > 8.81 | – | > 8.81 | – | – | –
COc1ccc(N(C)C(=O)[C@H](Cc2ccccc2)NS(=O)(=O)c2cccc(C(=O)N3CCc4ccncc43)c2)cc1 | > 8.76 | – | – | – | – | > 8.76
COc1ccc(N(C)C(=O)C(=O)N[C@@H](Cc2ccccc2)C(=O)N(C)c2ccc(OC)cc2)cc1 | > 10.5 | – | > 10.5 | – | – | –
COc1ccc(N(C)C(=O)[C@H](Cc2ccccc2)NC(=O)c2cccc(S(=O)(=O)N(C)C)c2)cc1 | 8.68 | > 1.12 | > 10.1 | – | – | –
COc1ccc(N(C)C(=O)[C@H](Cc2ccccc2)NC(=O)C(=O)N2CCc3cc([N+](=O)[O-])ccc32)cc1 | > 9.95 | – | > 9.95 | – | – | –
COc1ccc(N(C)C(=O)[C@H](Cc2ccccc2)NC(=O)c2cccc(S(=O)(=O)N3CCCCC3)c2)cc1 | 4.85 | > 1.86 | – | – | – | > 9.03
COc1ccc(N(C)C(=O)[C@H](Cc2ccccc2)NC(=O)c2cccc(S(=O)(=O)N3CCc4ccccc43)c2)cc1 | > 8.78 | – | > 8.78 | – | – | –
COc1ccc(N(C)C(=O)[C@H](Cc2ccccc2)NC(=O)C(=O)Nc2ccc3ncsc3c2)cc1 | > 10.2 | – | > 10.2 | – | – | –
COc1ccc(N(C)C(=O)[C@H](Cc2ccccc2)NC(=O)C(=O)Nc2ccc(C#N)cc2)cc1 | > 11 | – | > 11 | – | – | –
COc1ccc(N(C)C(=O)[C@H](Cc2ccccc2)NS(=O)(=O)CC(=O)n2ncc3ccccc32)cc1 | > 9.87 | – | > 9.87 | – | – | –
COc1ccc(N(C)C(=O)[C@H](Cc2ccccc2)NS(=O)(=O)c2cccc(C(=O)N3CCOCC3)c2)cc1 | > 9.3 | – | > 9.3 | – | – | –
